Assay type in all cases: functional
Experiment [1] deals with Staphylococcus epidermidis. Nature of the experiment: Antimicrobial activity against Staphylococcus epidermidis ATCC 12228 by broth microdilution method. The method, boiled down: (§1)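 Inocula were saline (0.85% NaCl) suspensions at 0.5 McFarland (150 × 10⁶ CFU/mL). Compounds were first screened by agar dilution on Mueller-Hinton agar, and active ones then went to broth microdilution. MIC is the lowest concentration inhibiting growth. The negative control was medium containing DMSO at the final concentration, without compound.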
For orientation: Dilution methods test growth across graded concentrations, often in twofold steps.

Experiment [2] concerns Escherichia coli. Description: Antimicrobial activity against Escherichia coli ATCC 25922 by broth microdilution method. In short, it runs like this:
as §1

The test system of experiment [3] is Bacillus subtilis. Description: Antimicrobial activity against Bacillus subtilis ATCC 6633 by broth microdilution method. The method, boiled down:
as §1

Experiment [4] concerns Proteus mirabilis. Nature of the experiment: Antimicrobial activity against Proteus mirabilis ATCC 12453 by broth microdilution method. In short, it runs like this:
as §1

Experiment [5] deals with Micrococcus luteus. Description: Antimicrobial activity against Micrococcus luteus ATCC 10240 by broth microdilution method. In short, it runs like this:
as §1

The test system of experiment [6] is Bacillus cereus. Description: Antimicrobial activity against Bacillus cereus ATCC 10876 by broth microdilution method. In short, it runs like this:
as §1

Experiment [7] relates to Pseudomonas aeruginosa. Nature of the experiment: Antimicrobial activity against Pseudomonas aeruginosa ATCC 9027 by broth microdilution method. In short, it runs like this: as §1
The test system of experiment [8] is Staphylococcus aureus. Nature of the experiment: Antimicrobial activity against methicillin-resistant Staphylococcus aureus 14001 by broth microdilution method. In short, it runs like this: (§2)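 Inoculum in sterile saline (0.85% NaCl), adjusted to 0.5 McFarland (150 × 10⁶ CFU/mL). Compounds first screened by agar dilution on Mueller-Hinton agar, then titrated by broth microdilution. Medium with DMSO at the final concentration and no compound served as negative control. MIC is the lowest concentration inhibiting growth. MBC is the lowest concentration giving >99.9% reduction in CFU of the initial inoculum.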

Experiment [9] concerns Staphylococcus aureus. Nature of the experiment: Antimicrobial activity against Staphylococcus aureus ATCC 25923 by broth microdilution method. The method, boiled down: as §1
Experiment [10] concerns Staphylococcus aureus. Description: Ratio of MBC to MIC for methicillin-resistant Staphylococcus aureus 14001 by broth microdilution method. The method, boiled down:
as §2

Experiment [11] has as its system Pseudomonas aeruginosa. Nature of the experiment: Ratio of ciprofloxacin MIC to compound MIC for Pseudomonas aeruginosa ATCC 9027 by broth microdilution method.

Converted amounts (≈) assume the structure as drawn.

A word on the MIC: it is the least concentration at which growth counts as inhibited. Low readings indicate a more susceptible organism, high ones a less susceptible organism. The term MBC denotes the lowest tested concentration that kills the bacteria rather than only halting them. A high value points to less potent killing. For `Cn1c(-c2cccc(Cl)c2)nn(CN2CCN(c3cc4c(cc3F)c(=O)c(C(=O)O)cn4C3CC3)CC2)c1=S`, the MIC stood at 0.86 µM (≈ 0.489 µg/mL) in [1]; 0.053 µM (≈ 0.0302 µg/mL) in experiment [2]; 0.053 µM (≈ 0.0302 µg/mL) in experiment [3]; 0.053 µM (≈ 0.0302 µg/mL) in experiment [4]; 1.72 µM (≈ 0.979 µg/mL) in experiment [5]; 0.21 µM (≈ 0.12 µg/mL) in [6]. Further, the MIC in experiment [7] was 0.1 µM (≈ 0.0569 µg/mL); in [8] it was 0.42 µM (≈ 0.239 µg/mL); in experiment [9] it was 0.86 µM (≈ 0.489 µg/mL). Further, the minimum bactericidal concentration (MBC) in experiment [8] turned out to be 0.86 µM (≈ 0.489 µg/mL). In [10], the Ratio is listed as 2.

As for `O=C(O)c1cn(C2CC2)c2cc(N3CCN(Cn4nc(-c5cccc(O)c5)n(-c5cccc(I)c5)c4=S)CC3)c(F)cc2c1=O`, the MIC in [1] stood at 0.66 µM (≈ 0.487 µg/mL); in experiment [2], 0.041 µM (≈ 0.0303 µg/mL); in [3], 0.32 µM (≈ 0.236 µg/mL); in experiment [4], 0.041 µM (≈ 0.0303 µg/mL); in experiment [5] it was 1.33 µM (≈ 0.982 µg/mL); in experiment [6], 0.16 µM (≈ 0.118 µg/mL). Besides, the minimum inhibitory concentration (MIC) was determined as 0.081 µM (≈ 0.0598 µg/mL) in experiment [7], 0.66 µM (≈ 0.487 µg/mL) in experiment [8] and 0.66 µM (≈ 0.487 µg/mL) in experiment [9]. The minimal bactericidal concentration (MBC) in experiment [8] was determined as 0.66 µM (≈ 0.487 µg/mL). Also, the Ratio in experiment [11] is 8; in experiment [10], 1.

`O=C(O)c1cn(C2CC2)c2cc(N3CCN(Cn4nc(-c5cccc(Cl)c5)n(-c5ccc(Cl)cc5Cl)c4=S)CC3)c(F)cc2c1=O`: the MIC in [1] was found to be 0.7 µM (≈ 0.49 µg/mL); in experiment [2], 0.043 µM (≈ 0.0301 µg/mL); in [3], 0.043 µM (≈ 0.0301 µg/mL); in [4], 0.043 µM (≈ 0.0301 µg/mL); in experiment [5] it was 2.78 µM (≈ 1.95 µg/mL); in experiment [6], 0.17 µM (≈ 0.119 µg/mL). The values for the MIC in experiment [7], in experiment [8] and in experiment [9] were 0.17 µM (≈ 0.119 µg/mL), 0.7 µM (≈ 0.49 µg/mL) and 1.4 µM (≈ 0.98 µg/mL), respectively. In experiment [8], this compound had an MBC of 44.6 µM (≈ 31.2 µg/mL). In addition, in [10], the Ratio is reported as 64.

For the compound `O=C(O)c1cn(C2CC2)c2cc(N3CCN(Cn4nc(-c5cccc(O)c5)n(-c5cccc([N+](=O)[O-])c5)c4=S)CC3)c(F)cc2c1=O`, the MIC in experiment [1] stood at 0.74 µM (≈ 0.487 µg/mL); in [2] it was 0.023 µM (≈ 0.0151 µg/mL); in experiment [3], 0.18 µM (≈ 0.118 µg/mL); in experiment [4], 0.023 µM (≈ 0.0151 µg/mL); in experiment [5], 1.49 µM (≈ 0.98 µg/mL); in experiment [6], 0.18 µM (≈ 0.118 µg/mL). Further, the MIC in [7] is 0.18 µM (≈ 0.118 µg/mL); in experiment [8], 0.36 µM (≈ 0.237 µg/mL); in [9], 0.74 µM (≈ 0.487 µg/mL). Also, the MBC in experiment [8] turned out to be 0.74 µM (≈ 0.487 µg/mL). In addition, the Ratio worked out at 4 in [11] and 2 in experiment [10].

`Cc1nn(CN2CCN(c3cc4c(cc3F)c(=O)c(C(=O)O)cn4C3CC3)CC2)c(=S)n1-c1cccc(I)c1`: the minimal inhibitory concentration (MIC) in [1] is 23.7 µM (≈ 15.6 µg/mL); in [2], 0.36 µM (≈ 0.238 µg/mL); in [3] it was 1.48 µM (≈ 0.978 µg/mL); in [4], 0.74 µM (≈ 0.489 µg/mL); in [5] it was 94.6 µM (≈ 62.5 µg/mL); in experiment [6], 1.48 µM (≈ 0.978 µg/mL). Further, the MIC turned out to be 2.95 µM (≈ 1.95 µg/mL) in experiment [7], 23.7 µM (≈ 15.6 µg/mL) in experiment [8] and 23.7 µM (≈ 15.6 µg/mL) in [9]. In experiment [8], the MBC was 23.7 µM (≈ 15.6 µg/mL). The Ratio in experiment [10] is given as 1.

Consider `O=C(O)c1cn(C2CC2)c2cc(N3CCN(Cn4nc(-c5cccc(Cl)c5)n(-c5ccc(I)cc5)c4=S)CC3)c(F)cc2c1=O`, for which the MIC in [1] is 5.16 µM (≈ 3.91 µg/mL); in experiment [2] it was 0.08 µM (≈ 0.0606 µg/mL); in experiment [3], 0.32 µM (≈ 0.242 µg/mL); in experiment [4] it was 0.16 µM (≈ 0.121 µg/mL); in [5], 10.3 µM (≈ 7.8 µg/mL); in [6], 1.29 µM (≈ 0.977 µg/mL). In addition, the MIC in experiment [7] amounted to 1.29 µM (≈ 0.977 µg/mL); in [8], 2.58 µM (≈ 1.95 µg/mL); in experiment [9] it was 5.16 µM (≈ 3.91 µg/mL). The MBC in [8] came to 5.16 µM (≈ 3.91 µg/mL). Further, in experiment [10], the Ratio came to 2.

In [8], `CN[C@H](CC(C)C)C(=O)N[C@H]1C(=O)N[C@@H](CC(N)=O)C(=O)N[C@H]2C(=O)N[C@H]3C(=O)N[C@H](C(=O)N[C@H](C(=O)O)c4cc(O)cc(O)c4-c4cc3ccc4O)[C@H](O)c3ccc(c(Cl)c3)Oc3cc2cc(c3O[C@@H]2O[C@H](CO)[C@@H](O)[C@H](O)[C@H]2O[C@H]2C[C@](C)(N)[C@H](O)[C@H](C)O2)Oc2ccc(cc2Cl)[C@H]1O` [VANCOMYCIN] showed a minimal bactericidal concentration (MBC) of 2.7 µM (≈ 3.91 µg/mL) and an MIC of 0.68 µM (≈ 0.986 µg/mL).

With `CCCc1nn(CN2CCN(c3cc4c(cc3F)c(=O)c(C(=O)O)cn4C3CC3)CC2)c(=S)n1-c1cccc(I)c1`, the minimal inhibitory concentration (MIC) in experiment [1] amounted to 90.8 µM (≈ 62.5 µg/mL); in experiment [2], 0.71 µM (≈ 0.489 µg/mL); in experiment [3], 5.68 µM (≈ 3.91 µg/mL); in experiment [4], 2.83 µM (≈ 1.95 µg/mL); in [5] it was 182 µM (≈ 125 µg/mL); in experiment [6], 22.7 µM (≈ 15.6 µg/mL). For the same compound, the MIC turned out to be 22.7 µM (≈ 15.6 µg/mL) in [7], 182 µM (≈ 125 µg/mL) in experiment [8] and 90.8 µM (≈ 62.5 µg/mL) in experiment [9]. Further, the minimum bactericidal concentration (MBC) in experiment [8] came to 182 µM (≈ 125 µg/mL). Further, the Ratio in experiment [10] amounted to 1.

For the origin of these results see ChEMBL document CHEMBL2311311, “Synthesis and in vitro activity of 1,2,4-triazole-ciprofloxacin hybrids against drug-susceptible and drug-resistant bacteria” (Eur J Med Chem, 2013).
